Reference: ChEMBL document CHEMBL1154620, “Total synthesis and antiproliferative activity screening of (+/-)-aplicyanins A, B and E and related analogues” (2009)
Activity calls are given as the source filed them. The rule behind the calls is not given here.

Tests used:
Format in all cases: functional
A549 = test: Cytotoxicity against human A549 cells after 72 hrs by SRB assay
Summary of the method: (§1)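 Cells seeded at 5 × 10³/well and grown 24 h; one plate per line fixed at this point as T_z reference. Exposure to vehicle or compound for a further 72 h. Wash in PBS, fix 15 min in 1% glutaraldehyde, stain 30 min at rt with 0.4% SRB, rinse in 1% acetic acid, extract into 10 mM trizma base, read A490. NCI algorithm; GI50 interpolated from dose curves.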

HT-29 = test: Cytotoxicity against human HT-29 cells after 72 hrs by SRB assay; summary of the method: as §1
MDA-MB-231 = test: Cytotoxicity against human MDA-MB-231 cells after 72 hrs by SRB assay; summary of the method: as §1

SMILES | GI50 (A549; A549, 72 h) [µM] | GI50 (HT-29; HT-29, 72 h) [µM] | GI50 (MDA-MB-231; MDA-MB-231, 72 h) [µM] | GI50 (A549) | GI50 (HT-29) | GI50 (MDA-MB-231)
CC(=O)/N=C1\NCCC(c2cn(C)c3cc(Br)ccc23)N1 (racemic) | 6.3 | 4.3 | 8.02 |  |  | 
Cn1cc(C2CCN=C(N)N2)c2ccccc21 (racemic) | 2.67 | 4.29 | 1.71 |  |  | 
Cn1cc(C2CCN=C(N)N2)c2ccc(Br)cc21 (racemic) | 9.11 | 4.56 | 8.79 |  |  | 
Cn1cc(C2CCN=C(N)N2)c2cc(Br)ccc21 (racemic) |  | 13.7 | 25.7 | inactive |  | 
Cn1cc(C2CC(=O)N=C(N)N2)c2ccc(Br)cc21 (racemic) |  |  | 2.86 | inactive | inactive | 
NC1=NCCC(c2c[nH]c3cc(Br)ccc23)N1 (racemic) |  | 21.1 | 19.1 | inactive |  | 
CC(=O)/N=C1\NCCC(c2c[nH]c3cc(Br)ccc23)N1 (racemic) | 6.86 | 2.12 | 5.67 |  |  | 
CC(=O)/N=C1\NCCC(c2cn(C)c3ccccc23)N1 (racemic) | 10.7 | 7.4 | 14.4 |  |  | 
CC(=O)/N=C1\NCCC(c2cn(C)c3ccc(Br)cc23)N1 (racemic) | 0.43 | 0.31 | 0.94 |  |  | 
COn1cc(C2CC(=O)N=C(N)N2)c2cc(Br)c(Br)cc21 (racemic) |  |  |  | inactive | inactive | inactive
COn1cc(C2CC(=O)N=C(N)N2)c2ccccc21 (racemic) |  |  |  | inactive | inactive | inactive
COn1cc(C2CCN=C(N)N2)c2ccccc21 (racemic) |  |  |  | inactive | inactive | inactive
Cn1cc(C2CC(=O)N=C(N)N2)c2cc(Br)ccc21 (racemic) |  |  |  | inactive | inactive | inactive
Cn1cc(C2CC(=O)N=C(N)N2)c2ccccc21 (racemic) |  |  |  | inactive | inactive | inactive
NC1=NC(=O)CC(c2c[nH]c3cc(Br)ccc23)N1 (racemic) |  |  |  | inactive | inactive | inactive
NC1=NC(=O)CC(c2c[nH]c3ccc(Br)cc23)N1 (racemic) |  |  |  | inactive | inactive | inactive
NC1=NCCC(c2c[nH]c3cc(Br)c(Br)cc23)N1 (racemic) |  |  |  | inactive | inactive | inactive
NC1=NCCC(c2c[nH]c3ccc(Br)cc23)N1 (racemic) [APLICYANIN A] | 0.27 | 0.11 | 0.27 |  |  | 
CC(=O)/N=C1\NCCC(c2c[nH]c3ccc(Br)cc23)N1 (racemic) [APLICYANIN B] | 0.51 | 0.33 | 0.98 |  |  | 
COn1cc(C2CCN=C(N)N2)c2cc(Br)c(Br)cc21 (racemic) [APLICYANIN E] |  |  | 10.9 | inactive | inactive | 
